Calls of active or inactive are those of the source. No cut-off for these calls is given here.
Tests used:
[1] = tested on: Hepatitis C virus; assay: Antiviral activity against Hepatitis C virus subtype 2a infected in human Huh7.5 cells assessed as inhibition of viral RNA replication at 100 uM after 42 hrs by […] assay relative to control; assay type: functional, Hepacivirus hominis; settings: genotype 2a; for inhibition at 100 µM: Huh-7, 42 h; for inhibition: Hepacivirus hominis, Huh-7
Procedure, shortened: (§1)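 Replicon reporter cells (Huh7/Rep-Feo1b for 1b; Huh7.5-FGR-JC1-Rluc2A for 2a) kept in DMEM, 10% FCS, 0.5 mg/mL G418, 37 °C, 5% CO2. Seeded 1 × 10^4 cells/well, treated 8 h later with 100 μM compound or DMSO for 42 h. Luciferase signal read as percent of DMSO controls. Viability by MTS assay in parental Huh7.5 cells. Average of two independent experiments in duplicate.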

[2] = Cytotoxicity against human Huh7.5 cells assessed as cell viability at 100 uM after 42 hrs by MTS assay; assay type: cell-based, Huh-7; settings: read-out: Activity
[3] = tested on: Hepatitis C virus; assay: Antiviral activity against Hepatitis C virus subtype 1b infected in human HuH7 cells assessed as inhibition of viral RNA replication at 100 uM after 42 hrs by […] assay relative to control; assay type: functional, Hepacivirus hominis; settings: genotype 1b; for inhibition at 100 µM: Huh-7, 42 h; for inhibition: Hepacivirus hominis, Huh-7; procedure, shortened: as §1
[4] = Inhibition of HCV NS5B RdRp activity transfected in BHK cells at 100 uM after 42 hrs by dual-glo luciferase reporter gene assay relative to control; assay type: cell-based; settings: Hepacivirus hominis
Procedure, shortened: (§2)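 BHK cells stably carrying NS5B plus bicistronic (+)FLuc-(−)UTR-RLuc reporter, grown in DMEM, 10% FBS, 1 mg/mL G418, blasticidin. Seeded 1 × 10^4 cells/well, given 100 μM compound 8 h later, lysed 42 h post-treatment, dual luciferase read. Viability taken as firefly luciferase relative to DMSO controls. NS5B activity taken as percent reduction in RLuc/FLuc ratio versus DMSO. Two independent experiments in duplicate.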

[5] = tested on: Hepacivirus hominis; assay: Inhibition of HCV NS5BCdelta21 RdRp activity at 100 uM after 1 hr by liquid scintillation counting analysis in presence of [alpha-32P]UTP relative to control
Procedure, shortened: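 Template 0.25 μM polyrA/U12, with 25 μM UTP plus [α-32P]UTP. Inhibitor at 100 μM, 1 h, 30 °C. Stopped with cold 5% TCA/0.5 mM pyrophosphate, product filter-captured and counted by scintillation. Background-subtracted, relative to DMSO (100%). At least two independent experiments in duplicate.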

[6] = Cytotoxicity against BHK cells transfected with HCV NS5B RdRp assessed as cell viability at 100 uM after 42 hrs by luciferase reporter gene assay; assay type: cell-based, Mesocricetus auratus; settings: hamster, read-out: Activity; procedure, shortened: as §2
[7] = Inhibition of HCV NS5BCdelta21 RdRp activity after 1 hr by liquid scintillation counting analysis in presence of [alpha-32P]UTP; set-up: species or system Hepacivirus hominis
Procedure, shortened: (§3)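 NS5BCΔ21 (300 ng) was incubated 1 h at 30 °C with 0.25 μM polyrA/U12, 25 μM UTP plus [α-32P]UTP and 1.0 mM MnCl2 in 20 mM Tris-HCl pH 7.0 with NaCl, Na glutamate, DTT, BSA, Tween-20, glycerol and RNase inhibitor. Reactions were stopped with cold 5% TCA/pyrophosphate, captured on GF-B filters and scintillation-counted versus a background-subtracted DMSO control. Screening used 100 μM; IC50 came from 8–12-point curves, duplicate, two experiments.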

[8] = Selectivity ratio for Hepatitis C virus subtype 2a infected in human Huh7.5 cells over Hepatitis C virus subtype 1b infected in human HuH7 cells; assay type: functional, Huh-7
[9] = Inhibition of 6xHis-tagged HCV NS5B RdRp activity; set-up: species or system Hepacivirus hominis; procedure, shortened: as §3
[10] = Inhibition of HCV NS5B RdRp activity; set-up: species or system Hepacivirus hominis; procedure, shortened: as §3

Structure (SMILES)	inhibition at 100 µM [1] [%]	viability at 42 h, 100 µM [2] [%]	inhibition at 100 µM [3] [%]	inhibition [4]	inhibition [5] [%]	viability at 42 h, 100 µM [6] [%]	IC50 [7] [µM]	Selectivity ratio [8]	inhibition [1]	inhibition [3]	IC50 [9] [µM]	IC50 [10] [µM]
COc1cccc(OC)c1/C=C1\S/C(=N/c2nnc(-c3ccc(F)cc3)s2)NC1=O	93.2	63	87.7	inactive	19.7	73.7	–	–	–	–	–	–
O=C1CS/C(=N/c2nnc(-c3ccc(F)cc3)s2)N1	72.8	14	70	57.9%	76.1	–	38.6	–	–	–	–	–
O=C1CS/C(=N/c2nnc(-c3ccc(Cl)cc3)s2)N1	89.8	13.3	54.1	65.7%	74.4	15.2	42.5	1.6	–	–	–	–
O=C1N/C(=N\c2nnc(-c3ccc(Cl)cc3)s2)S/C1=C\c1c(F)cccc1Cl	–	0	–	inactive	60.3	0	45.3	–	inactive	inactive	–	–
O=C1N/C(=N\c2nnc(-c3ccc(F)cc3)s2)S/C1=C\c1ccc(Cl)cc1Cl	54.7	4.2	29.4	inactive	11.5	0	–	1.6	–	–	–	–
O=C(CCl)Nc1nnc(-c2ccc(F)cc2)s1	–	84.8	–	–	16	98.3	–	–	–	–	–	–
O=C1N/C(=N\c2nnc(-c3ccc(Cl)cc3)s2)S/C1=C\c1cccc(F)c1	95.6	60.3	92.8	63.1%	65.5	58.1	48.2	–	–	–	–	–
O=C1N/C(=N\c2nnc(-c3ccc(F)cc3)s2)S/C1=C\c1ccccc1Cl	95.3	15.6	98	61%	53.9	11.4	64.9	–	–	–	–	–
O=C(CCl)Nc1nnc(-c2ccc(Cl)cc2)s1	–	81.9	–	–	20	98.9	–	–	–	–	–	–
Nc1nnc(-c2ccc(F)cc2)s1	52.4	18.6	46.8	9.4%	15.4	–	–	–	–	–	–	–
O=C1N/C(=N\c2nnc(-c3ccc(Cl)cc3)s2)S/C1=C\c1ccc(Cl)cc1Cl	–	0	–	inactive	25.7	0	–	–	inactive	inactive	–	–
O=C1N/C(=N\c2nnc(-c3ccc(F)cc3)s2)S/C1=C\c1c(F)cccc1Cl	98.5	74.6	99.4	–	28.1	89.8	–	–	–	–	–	–
O=C1/C(=C/c2ccc(Br)cc2)SC(=S)N1NS(=O)(=O)c1ccccc1	–	–	–	–	–	–	–	–	–	–	0.44	–
O=C1N/C(=N\c2nnc(-c3ccc(Cl)cc3)s2)S/C1=C\c1c(Cl)cccc1Cl	98.1	76	98.5	–	82	94.9	5.6	–	–	–	–	–
O=C1N/C(=N\c2nnc(-c3ccc(F)cc3)s2)S/C1=C\c1cccc(F)c1	98	59.7	95.5	85.9%	72	55.1	34.6	–	–	–	–	–
O=C1N/C(=N\c2nnc(-c3ccc(F)cc3)s2)S/C1=C\c1ccc([N+](=O)[O-])cc1	50.4	13.9	51.2	7%	24.1	14.6	–	–	–	–	–	–
O=C(NN1C(=O)CSC1c1ccccc1F)c1cc(-c2ccc(F)cc2F)ccc1O (stereo not drawn)	–	–	–	–	–	–	–	–	–	–	–	48
O=C1N/C(=N\c2nnc(-c3ccc(Cl)cc3)s2)S/C1=C\c1ccc([N+](=O)[O-])cc1	–	–	–	–	33	–	–	–	–	–	–	–
O=C1N/C(=N\c2nnc(-c3ccc(Cl)cc3)s2)S/C1=C\c1ccc(F)cc1	94.9	64.2	82.2	inactive	25	73.1	–	–	–	–	–	–
Nc1nnc(-c2ccc(Cl)cc2)s1	72.8	32.4	37.4	inactive	16.8	28.6	–	1.6	–	–	–	–
O=C1N/C(=N\c2nnc(-c3ccc(F)cc3)s2)S/C1=C\c1ccccc1F	96.1	59.9	97.4	11%	62.4	55.7	51.1	–	–	–	–	–
COc1cccc(OC)c1/C=C1\S/C(=N/c2nnc(-c3ccc(Cl)cc3)s2)NC1=O	98.9	80.4	97.7	–	24.1	87.4	–	–	–	–	–	–
O=C1N/C(=N\c2nnc(-c3ccc(F)cc3)s2)S/C1=C\c1c(Cl)cccc1Cl	98.9	73.2	98.8	13.6%	74.1	72.2	19.8	–	–	–	–	–
O=C1N/C(=N\c2nnc(-c3ccc(Cl)cc3)s2)S/C1=C\c1ccccc1F	98.5	13.1	96.4	65.6%	56.2	12.8	56.2	–	–	–	–	–
O=C1N/C(=N\c2nnc(-c3ccc(Cl)cc3)s2)S/C1=C\c1ccccc1Cl	–	0	–	inactive	73.6	0	33.8	–	inactive	inactive	–	–

— ChEMBL document CHEMBL2434825, “2-Heteroarylimino-5-arylidene-4-thiazolidinones as a new class of non-nucleoside inhibitors of HCV NS5B polymerase” (Eur J Med Chem, 2013)
